{"source": "ChEMBL document CHEMBL3272032", "about": "“Antifolate studies. Activities of 40 potential antimalarial compounds against sensitive and chlorguanide triazine resistant strains of folate-requiring bacteria and Escherichia coli” (J Med Chem, 1977)", "key": {"Enterococcus faecium [1]": {"tested_on": "Enterococcus faecium", "test": "Antibacterial activity against chlorguanide triazine-resistant Streptococcus faecium ATCC 8043 assessed as reduction in growth in presence of 0.002 ug/ml folic acid", "assay_type": "functional, organism-based", "summary_of_the_method": "(§1)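 Folate-requiring strains grown in medium with folic acid, 0.002 µg/ml for S. faecium and 0.001 µg/ml for L. casei; P. cerevisiae given folinic acid, 0.001 µg/ml. Resistant substrains came from serial transfer in rising chlorguanide triazine, and the most resistant were used. Compounds tested up to 1000 µg/ml, or 100 µg/ml when supply was limited. Growth read as Klett turbidity; IC50 is the µM concentration giving 50% growth inhibition.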"}, "Lacticaseibacillus casei [2]": {"tested_on": "Lacticaseibacillus casei", "test": "Antibacterial activity against sensitive Lactobacillus casei ATCC 7469 assessed as reduction in growth in presence of 0.001 ug/ml folic acid", "assay_type": "functional, organism-based", "summary_of_the_method": "(§2)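 Folate-requiring strains in the medium of the earlier assay method. Folic acid was 0.002 μg/ml for S. faecium and 0.001 μg/ml for L. casei. Turbidity read on a Klett-Summerson colorimeter. IC50 is the micromolar concentration reducing growth to 50% of control. Top concentration was 1000 μg/ml, or 100 μg/ml if supply was limited.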"}, "Lacticaseibacillus casei [3]": {"tested_on": "Lacticaseibacillus casei", "test": "Antibacterial activity against chlorguanide triazine-resistant Lactobacillus casei ATCC 7469 assessed as reduction in growth in presence of 0.001 ug/ml folic acid", "assay_type": "functional, organism-based", "summary_of_the_method": "as §1"}, "Pediococcus [4]": {"tested_on": "Pediococcus", "test": "Antibacterial activity against sensitive Pediococcus cerevisiae ATCC 808 assessed as reduction in growth in presence of 0.001 ug/ml folinic acid", "assay_type": "functional", "summary_of_the_method": "(§3)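 P. cerevisiae grown with folinic acid at 0.001 μg/ml in the earlier-described medium. Turbidity read on a Klett-Summerson colorimeter. IC50 is the micromolar concentration reducing growth to 50% of control. Top concentration was 1000 μg/ml, or 100 μg/ml when supply was limited.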"}, "Pediococcus [5]": {"tested_on": "Pediococcus", "test": "Antibacterial activity against chlorguanide triazine-resistant Pediococcus cerevisiae ATCC 808 assessed as reduction in growth in presence of 0.001 ug/ml folinic acid", "assay_type": "functional", "summary_of_the_method": "as §1"}, "Escherichia coli [6]": {"tested_on": "Escherichia coli", "test": "Antibacterial activity against sensitive Escherichia coli ATCC 10536 assessed as reduction in growth in presence of p-aminobenzoic acid", "assay_type": "functional, organism-based", "summary_of_the_method": "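Reversal test. Drug inhibition was challenged with PABA in Sahyun et al. medium plus 0.6% acid-hydrolyzed casein. Growth read as turbidity on a Klett-Summerson colorimeter. Scored as reversal or nonreversal of the drug inhibition.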"}, "Plasmodium berghei [7]": {"tested_on": "Plasmodium berghei", "test": "Antimalarial activity against Plasmodium berghei infected in sc dosed mouse assessed as active dose required to increase of 100% in mean survival time", "assay_type": "functional", "details": "read-out: MED", "summary_of_the_method": "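Mice received a standard blood-induced P. berghei inoculum and were then treated with one subcutaneous dose of compound suspended in peanut oil. The minimum active dose is the lowest dose that raised mean survival time by 100%.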"}, "Plasmodium berghei [8]": {"tested_on": "Plasmodium berghei", "test": "Antimalarial activity against Plasmodium berghei infected in sc dosed mouse assessed as dose required to survivors for period of 60 days", "assay_type": "functional", "summary_of_the_method": "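Mice infected with a blood-induced P. berghei inoculum were given one subcutaneous dose in peanut oil. Survivors at 60 days counted as cured. The minimum curative dose is the lowest dose that cured any mouse.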"}, "Enterococcus faecium [9]": {"tested_on": "Enterococcus faecium", "test": "Antibacterial activity against sensitive Streptococcus faecium ATCC 8043 assessed as reduction in growth", "assay_type": "functional, organism-based", "summary_of_the_method": "as §1"}, "Enterococcus faecium [10]": {"tested_on": "Enterococcus faecium", "test": "Antibacterial activity against chlorguanide triazine-resistant Streptococcus faecium ATCC 8043 assessed as reduction in growth", "assay_type": "functional, organism-based", "summary_of_the_method": "as §1"}, "Enterococcus faecium [11]": {"tested_on": "Enterococcus faecium", "test": "Fold increase in resistance, ratio of IC50 for chlorguanide triazine-resistant Streptococcus faecium ATCC 8043 to IC50 for sensitive Streptococcus faecium ATCC 8043", "assay_type": "functional", "summary_of_the_method": "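Resistant S. faecium substrain raised by serial transfer in increasing chlorguanide triazine. IC50 (µM, 50% growth inhibition by turbidity) was found for resistant and parent strains in folic acid (0.002 µg/ml) medium. Fold increase taken as IC50 resistant / IC50 sensitive.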"}, "Lacticaseibacillus casei [12]": {"tested_on": "Lacticaseibacillus casei", "test": "Antibacterial activity against sensitive Lactobacillus casei ATCC 7469 assessed as reduction", "assay_type": "functional, organism-based", "summary_of_the_method": "as §1"}, "Lacticaseibacillus casei [13]": {"tested_on": "Lacticaseibacillus casei", "test": "Antibacterial activity against chlorguanide triazine-resistant Lactobacillus casei ATCC 7469 assessed as reduction in growth", "assay_type": "functional, organism-based", "summary_of_the_method": "as §1"}, "Lacticaseibacillus casei [14]": {"tested_on": "Lacticaseibacillus casei", "test": "Fold increase in resistance, ratio of IC50 for chlorguanide triazine-resistant Lactobacillus casei ATCC 7469 to IC50 for sensitive Lactobacillus casei ATCC 7469", "assay_type": "functional", "summary_of_the_method": "(§4)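 Resistant substrains were made by serial transfer in rising concentrations of cycloguanil, and the most resistant isolate of each organism was used. Both strains were assayed turbidimetrically under identical conditions. FIR = IC50 of the resistant strain divided by IC50 of the sensitive parent.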"}, "[15]": {"test": "Antibacterial activity against sensitive Pediococcus cerevisiae ATCC 808 assessed as reduction", "assay_type": "functional", "summary_of_the_method": "as §3"}, "[16]": {"test": "Antibacterial activity against chlorguanide triazine-resistant Pediococcus cerevisiae ATCC 808 assessed as reduction in growth", "assay_type": "functional", "summary_of_the_method": "as §1"}, "Pediococcus [17]": {"tested_on": "Pediococcus", "test": "Fold increase in resistance, ratio of IC50 for chlorguanide triazine-resistant Pediococcus cerevisiae ATCC 808 to IC50 for sensitive Pediococcus cerevisiae ATCC 808", "assay_type": "functional", "summary_of_the_method": "as §4"}, "Escherichia coli [18]": {"tested_on": "Escherichia coli", "test": "Antibacterial activity against sensitive Escherichia coli ATCC 10536 assessed as reduction in growth", "assay_type": "functional, organism-based", "summary_of_the_method": "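Growth inhibition in Sahyun et al. medium plus 0.6% acid-hydrolyzed casein. Growth read as turbidity on a Klett-Summerson photoelectric colorimeter. IC50 is the micromolar concentration giving 50% growth inhibition. Top concentration was 1000 μg/ml, or 100 μg/ml when compound was limited.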"}, "Enterococcus faecium [19]": {"tested_on": "Enterococcus faecium", "test": "Antibacterial activity against sensitive Streptococcus faecium ATCC 8043 assessed as reduction in growth in presence of 0.002 ug/ml folic acid", "assay_type": "functional, organism-based", "summary_of_the_method": "as §2"}}, "note": "Activity calls are given as the source filed them. The calls are words filed in the database; no cut-off is given here.", "data": [{"smiles": "Nc1nc(N)c2cc(S(=O)(=O)c3ccc4ccccc4c3)ccc2n1", "values": [{"measurement": "inhibition", "setting": "Enterococcus faecium [1]", "result": "inactive"}, {"measurement": "inhibition", "setting": "Lacticaseibacillus casei [2]", "result": "inactive"}, {"measurement": "inhibition", "setting": "Lacticaseibacillus casei [3]", "result": "inactive"}, {"measurement": "inhibition", "setting": "Pediococcus [4]", "result": "inactive"}, {"measurement": "inhibition", "setting": "Pediococcus [5]", "result": "inactive"}, {"measurement": "inhibition", "setting": "Escherichia coli [6]", "result": "Active"}, {"measurement": "minimal effective dose", "setting": "Plasmodium berghei [7]", "result": 0.63, "unit": "mg/kg"}, {"measurement": "MCD", "setting": "Plasmodium berghei [8]", "result": 1.25, "unit": "mg/kg"}, {"measurement": "IC50", "setting": "Enterococcus faecium [9]", "result": 2, "unit": "nM"}, {"measurement": "IC50", "setting": "Enterococcus faecium [10]", "result": 80, "unit": "nM"}, {"measurement": "Ratio IC50", "setting": "Enterococcus faecium [11]", "result": 40}, {"measurement": "IC50", "setting": "Lacticaseibacillus casei [12]", "result": 40, "unit": "nM"}, {"measurement": "IC50", "setting": "Lacticaseibacillus casei [13]", "result": 9, "unit": "nM"}, {"measurement": "Ratio IC50", "setting": "Lacticaseibacillus casei [14]", "result": 0.23}, {"measurement": "IC50", "setting": "[15]", "result": 2, "unit": "nM"}, {"measurement": "IC50", "setting": "[16]", "result": 50, "unit": "nM"}, {"measurement": "Ratio IC50", "setting": "Pediococcus [17]", "result": 25}, {"measurement": "IC50", "setting": "Escherichia coli [18]", "result": "< 200", "unit": "nM"}, {"measurement": "inhibition", "setting": "Enterococcus faecium [19]", "result": "inactive"}]}]}
